Data reported in ChEMBL document CHEMBL5661979, “Pharmacological inhibition of BMK1 suppresses tumor growth through promyelocytic leukemia protein” (Cancer Cell, 2010).

Tests used:
[1] = molecular target: Mitogen-activated protein kinase kinase kinase 4 (Homo sapiens, UniProt Q9Y6R4); assay: Inhibition of MAP3K4 in human HeLa cells lysate at 2 uM pre incubated for 15 mins followed by ATP acyl phosphate probe addition and measured after 10 mins by LC-MS/MS analysis relative to control; format: subcellular; details: time 25.0 min
[2] = molecular target: Calcium/calmodulin-dependent protein kinase kinase 1 (Homo sapiens, UniProt Q8N5S9); assay: Inhibition of CAMKK1 in human HeLa cells lysate pre incubated for 15 mins followed by ADP acyl phosphate probe addition and measured after 10 mins by LC-MS/MS analysis; format: subcellular
Summary of the method: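 KiNativ profiling in HeLa lysate (5 mg/mL total protein). Lysate incubated 15 min with inhibitor at 50, 10, 2, 0.8 or 0 μM. ATP or ADP acylphosphate probe then added (5 μM final) and reacted 10 min. Reaction stopped with urea and analysed by targeted MS, using up to four fragment ions per kinase peptide-probe conjugate. % inhibition taken against untreated lysate. Run in duplicate.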

[3] = molecular target: MAP/microtubule affinity-regulating kinase 3 (Homo sapiens, UniProt P27448); assay: Inhibition of MARK3 in human HeLa cells lysate pre incubated for 15 mins followed by ATP acyl phosphate probe addition and measured after 10 mins by LC-MS/MS analysis; format: subcellular
[4] = molecular target: 5'-AMP-activated protein kinase catalytic subunit alpha-1 (Homo sapiens, UniProt Q13131); assay: Inhibition of AMPKalpha1 in human HeLa cells lysate at 50 uM pre incubated for 15 mins followed by ADP acyl phosphate probe addition and measured after 10 mins by LC-MS/MS analysis relative to control; format: subcellular; details: time 25.0 min
Summary of the method: (§1)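 HeLa cell lysates (5 mg/mL total protein) were preincubated with inhibitor at 0, 0.8, 2, 10 or 50 μM for 15 min. ATP or ADP acylphosphate probe was then added (5 μM final) for 10 min, and reactions were stopped with urea. Up to four fragment ions per kinase probe-peptide were quantified by targeted MS. % inhibition was taken relative to untreated lysate. Run in duplicate.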

[5] = molecular target: Serine/threonine-protein kinase 4 (Homo sapiens, UniProt Q13043); assay: Inhibition of MST1 in human HeLa cells lysate pre incubated for 15 mins followed by ATP acyl phosphate probe addition and measured after 10 mins by LC-MS/MS analysis; format: subcellular
[6] = molecular target: Dual specificity mitogen-activated protein kinase kinase; MEK1/2 (Homo sapiens, UniProt P36507+Q02750); assay: Inhibition of MAP2K1/MAP2K2 in human HeLa cells lysate pre incubated for 15 mins followed by ADP acyl phosphate probe addition and measured after 10 mins by LC-MS/MS analysis; format: subcellular
[7] = Cmax in Sprague-Dawley rat at 2 mg/kg, po measured up to 8 hrs by LC-MS/MS analysis; format: ADME, organism-based; details: in vivo
Summary of the method: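 Sprague-Dawley rats given one intravenous dose or one oral dose of 2 mg/kg. Plasma drug concentrations were followed over time, with samples taken out to 8 hr after dosing. PK parameters (clearance, volume of distribution, half-life, oral bioavailability, Cmax) were calculated from these concentration–time data.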

[8] = Inhibition of MAP3K2/MAP3K3 in human HeLa cells lysate pre incubated for 15 mins followed by ADP acyl phosphate probe addition and measured after 10 mins by LC-MS/MS analysis; format: subcellular
[9] = molecular target: Mitogen-activated protein kinase kinase kinase 2 (Homo sapiens) (UniProt Q9Y2U5); assay: Inhibition of MAP3K2 in human HeLa cells lysate at 50 uM pre incubated for 15 mins followed by ADP acyl phosphate probe addition and measured after 10 mins by LC-MS/MS analysis relative to control; format: subcellular; details: time 25.0 min
[10] = molecular target: Cyclin-dependent kinase 12 (Homo sapiens, UniProt Q9NYV4); assay: Inhibition of CRK7 in human HeLa cells lysate pre incubated for 15 mins followed by ADP acyl phosphate probe addition and measured after 10 mins by LC-MS/MS analysis; format: subcellular
[11] = molecular target: T1, Phosphatidylinositol 5-phosphate 4-kinase type-2 alpha (Homo sapiens) (UniProt P48426); assay: Inhibition of PIP5K2A LIP site in human HeLa cells lysate at 2 uM pre incubated for 15 mins followed by ADP acyl phosphate probe addition and measured after 10 mins by LC-MS/MS analysis relative to control; format: subcellular; details: time 25.0 min
T1 sequence (whole entry): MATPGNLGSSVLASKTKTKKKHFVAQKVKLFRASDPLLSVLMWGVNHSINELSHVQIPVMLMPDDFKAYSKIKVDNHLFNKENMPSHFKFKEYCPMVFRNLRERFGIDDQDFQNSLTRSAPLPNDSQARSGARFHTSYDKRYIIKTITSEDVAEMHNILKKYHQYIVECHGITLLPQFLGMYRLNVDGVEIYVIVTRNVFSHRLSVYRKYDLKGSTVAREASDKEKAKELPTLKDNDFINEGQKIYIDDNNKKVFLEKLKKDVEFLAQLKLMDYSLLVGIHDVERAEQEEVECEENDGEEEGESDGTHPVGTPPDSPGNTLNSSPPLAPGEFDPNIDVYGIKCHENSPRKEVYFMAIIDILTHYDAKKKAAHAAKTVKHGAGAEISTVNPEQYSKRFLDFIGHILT

[12] = molecular target: RAC-alpha serine/threonine-protein kinase (Homo sapiens, UniProt P31749); assay: Inhibition of AKT1 in human HeLa cells lysate pre incubated for 15 mins followed by ATP acyl phosphate probe addition and measured after 10 mins by LC-MS/MS analysis; format: subcellular; summary of the method: as §1
[13] = molecular target: Ribosomal protein S6 kinase beta-1 (Homo sapiens, UniProt P23443); assay: Inhibition of P70S6K in human HeLa cells lysate at 2 uM pre incubated for 15 mins followed by ATP acyl phosphate probe addition and measured after 10 mins by LC-MS/MS analysis relative to control; format: subcellular; details: time 25.0 min
[14] = molecular target: Macrophage-stimulating protein receptor (Homo sapiens, UniProt Q04912); assay: Inhibition of RON in human HeLa cells lysate at 2 uM pre incubated for 15 mins followed by ADP acyl phosphate probe addition and measured after 10 mins by LC-MS/MS analysis relative to control; format: subcellular; details: time 25.0 min
[15] = Inhibition of HGK/MINK/TNIK in human HeLa cells lysate at 10 uM pre incubated for 15 mins followed by ADP acyl phosphate probe addition and measured after 10 mins by LC-MS/MS analysis relative to control; details: 25 min, condition cancer
[16] = molecular target: Interferon-induced, double-stranded RNA-activated protein kinase (Homo sapiens, UniProt P19525); assay: Inhibition of PKR in human HeLa cells lysate at 50 uM pre incubated for 15 mins followed by ADP acyl phosphate probe addition and measured after 10 mins by LC-MS/MS analysis relative to control; format: subcellular; details: time 25.0 min
[17] = molecular target: Epidermal growth factor receptor (Homo sapiens, UniProt P00533); assay: Inhibition of EGFR in human HeLa cells lysate at 10 uM pre incubated for 15 mins followed by ADP acyl phosphate probe addition and measured after 10 mins by LC-MS/MS analysis relative to control; format: subcellular; details: time 25.0 min
[18] = Inhibition of HGK/MINK/TNIK in human HeLa cells lysate at 10 uM pre incubated for 15 mins followed by ATP acyl phosphate probe addition and measured after 10 mins by LC-MS/MS analysis relative to control; details: 25 min, condition cancer
[19] = molecular target: Serine/threonine-protein kinase Nek9 (Homo sapiens, UniProt Q8TD19); assay: Inhibition of NEK9 in human HeLa cells lysate pre incubated for 15 mins followed by ATP acyl phosphate probe addition and measured after 10 mins by LC-MS/MS analysis; format: subcellular
Sequence of Serine/threonine-protein kinase Nek9 (Q8TD19 whole entry): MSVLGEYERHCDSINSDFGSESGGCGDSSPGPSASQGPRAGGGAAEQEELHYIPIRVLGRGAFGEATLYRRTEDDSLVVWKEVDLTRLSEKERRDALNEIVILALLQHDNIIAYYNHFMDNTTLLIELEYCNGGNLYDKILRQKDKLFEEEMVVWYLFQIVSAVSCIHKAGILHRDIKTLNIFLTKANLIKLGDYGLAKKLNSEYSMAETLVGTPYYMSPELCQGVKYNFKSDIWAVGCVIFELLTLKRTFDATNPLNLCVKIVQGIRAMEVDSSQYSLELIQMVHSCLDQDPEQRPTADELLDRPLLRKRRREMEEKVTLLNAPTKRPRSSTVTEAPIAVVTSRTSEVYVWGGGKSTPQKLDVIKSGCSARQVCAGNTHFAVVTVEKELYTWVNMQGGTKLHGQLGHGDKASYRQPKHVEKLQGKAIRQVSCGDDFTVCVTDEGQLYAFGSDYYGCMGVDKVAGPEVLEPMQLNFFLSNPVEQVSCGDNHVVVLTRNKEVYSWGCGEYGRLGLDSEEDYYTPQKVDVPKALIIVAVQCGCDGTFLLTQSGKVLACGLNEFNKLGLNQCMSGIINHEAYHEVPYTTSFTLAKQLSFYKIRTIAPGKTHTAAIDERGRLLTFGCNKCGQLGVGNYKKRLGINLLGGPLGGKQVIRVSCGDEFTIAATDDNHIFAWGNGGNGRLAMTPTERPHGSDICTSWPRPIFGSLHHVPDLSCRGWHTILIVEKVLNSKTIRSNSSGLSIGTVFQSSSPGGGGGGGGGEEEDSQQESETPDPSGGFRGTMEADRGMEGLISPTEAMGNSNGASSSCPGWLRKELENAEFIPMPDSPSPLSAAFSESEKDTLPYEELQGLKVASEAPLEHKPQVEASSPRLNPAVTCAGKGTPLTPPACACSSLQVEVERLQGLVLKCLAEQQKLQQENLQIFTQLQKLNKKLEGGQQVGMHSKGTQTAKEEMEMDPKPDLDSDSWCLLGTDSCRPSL

Sequence of Serine/threonine-protein kinase 4 (Q13043 whole entry): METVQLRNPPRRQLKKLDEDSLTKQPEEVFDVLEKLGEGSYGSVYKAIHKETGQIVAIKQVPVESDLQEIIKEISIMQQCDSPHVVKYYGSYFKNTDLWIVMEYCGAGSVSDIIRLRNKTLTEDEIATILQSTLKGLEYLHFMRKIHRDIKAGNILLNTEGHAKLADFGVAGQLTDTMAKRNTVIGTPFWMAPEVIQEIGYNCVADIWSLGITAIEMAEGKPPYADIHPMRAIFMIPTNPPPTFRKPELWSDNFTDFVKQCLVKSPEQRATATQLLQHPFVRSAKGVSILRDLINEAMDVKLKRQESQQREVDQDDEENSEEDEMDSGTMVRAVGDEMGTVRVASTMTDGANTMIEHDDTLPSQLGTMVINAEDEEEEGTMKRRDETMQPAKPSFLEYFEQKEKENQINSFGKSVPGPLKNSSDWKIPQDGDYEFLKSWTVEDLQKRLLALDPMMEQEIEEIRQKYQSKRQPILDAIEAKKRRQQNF
Sequence of MAP/microtubule affinity-regulating kinase 3 (P27448 whole entry): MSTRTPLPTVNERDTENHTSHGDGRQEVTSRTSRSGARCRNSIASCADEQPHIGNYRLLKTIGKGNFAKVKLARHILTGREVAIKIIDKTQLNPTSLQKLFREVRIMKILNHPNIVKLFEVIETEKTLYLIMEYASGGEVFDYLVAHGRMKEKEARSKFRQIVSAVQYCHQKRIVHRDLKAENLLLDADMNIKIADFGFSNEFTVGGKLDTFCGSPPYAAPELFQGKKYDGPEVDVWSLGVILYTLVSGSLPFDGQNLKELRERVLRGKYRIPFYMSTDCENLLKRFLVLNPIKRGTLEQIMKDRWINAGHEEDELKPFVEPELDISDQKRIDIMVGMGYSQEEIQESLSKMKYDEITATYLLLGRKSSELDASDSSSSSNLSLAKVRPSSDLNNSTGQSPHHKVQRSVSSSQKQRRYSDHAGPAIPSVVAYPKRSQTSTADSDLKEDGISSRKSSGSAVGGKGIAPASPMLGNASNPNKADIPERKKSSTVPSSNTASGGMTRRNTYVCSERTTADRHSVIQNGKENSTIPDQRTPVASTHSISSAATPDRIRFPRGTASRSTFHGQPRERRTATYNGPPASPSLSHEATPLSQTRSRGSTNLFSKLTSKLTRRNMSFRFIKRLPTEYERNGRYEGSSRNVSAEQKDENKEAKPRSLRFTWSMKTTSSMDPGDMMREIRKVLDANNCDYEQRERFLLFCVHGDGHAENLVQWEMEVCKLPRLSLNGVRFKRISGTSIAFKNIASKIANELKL
Sequence of Epidermal growth factor receptor (P00533 whole entry): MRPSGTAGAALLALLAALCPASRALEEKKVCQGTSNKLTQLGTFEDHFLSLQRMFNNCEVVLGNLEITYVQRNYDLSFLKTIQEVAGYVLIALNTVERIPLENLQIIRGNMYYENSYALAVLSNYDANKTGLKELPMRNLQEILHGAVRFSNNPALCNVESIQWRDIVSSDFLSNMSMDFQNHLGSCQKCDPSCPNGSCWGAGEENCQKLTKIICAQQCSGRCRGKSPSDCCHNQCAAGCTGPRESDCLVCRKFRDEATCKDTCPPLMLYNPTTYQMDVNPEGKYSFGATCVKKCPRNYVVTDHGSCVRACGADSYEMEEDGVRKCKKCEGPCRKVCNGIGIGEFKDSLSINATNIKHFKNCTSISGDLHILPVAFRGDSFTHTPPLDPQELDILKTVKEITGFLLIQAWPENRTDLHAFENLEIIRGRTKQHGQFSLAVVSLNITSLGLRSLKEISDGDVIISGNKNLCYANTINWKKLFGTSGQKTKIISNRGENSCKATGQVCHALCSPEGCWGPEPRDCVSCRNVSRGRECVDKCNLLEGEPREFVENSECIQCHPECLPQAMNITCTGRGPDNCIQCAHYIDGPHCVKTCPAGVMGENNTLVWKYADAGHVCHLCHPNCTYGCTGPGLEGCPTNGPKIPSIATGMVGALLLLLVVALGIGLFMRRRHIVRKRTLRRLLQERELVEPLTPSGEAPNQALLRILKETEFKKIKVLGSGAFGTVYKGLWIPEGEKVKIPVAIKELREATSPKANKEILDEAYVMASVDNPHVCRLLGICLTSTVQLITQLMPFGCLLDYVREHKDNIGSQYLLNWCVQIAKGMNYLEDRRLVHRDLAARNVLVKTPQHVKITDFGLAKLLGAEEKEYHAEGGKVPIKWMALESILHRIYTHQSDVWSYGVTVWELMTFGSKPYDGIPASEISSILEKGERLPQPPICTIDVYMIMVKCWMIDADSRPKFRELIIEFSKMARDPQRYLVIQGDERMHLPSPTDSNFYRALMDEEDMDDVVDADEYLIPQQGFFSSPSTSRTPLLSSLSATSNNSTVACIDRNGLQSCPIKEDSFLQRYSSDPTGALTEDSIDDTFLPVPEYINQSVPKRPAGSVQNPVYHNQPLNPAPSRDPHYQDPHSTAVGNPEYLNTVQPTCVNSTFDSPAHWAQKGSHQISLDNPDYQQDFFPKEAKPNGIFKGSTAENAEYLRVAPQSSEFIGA
Sequence of Ribosomal protein S6 kinase beta-1 (P23443 whole entry, looked up): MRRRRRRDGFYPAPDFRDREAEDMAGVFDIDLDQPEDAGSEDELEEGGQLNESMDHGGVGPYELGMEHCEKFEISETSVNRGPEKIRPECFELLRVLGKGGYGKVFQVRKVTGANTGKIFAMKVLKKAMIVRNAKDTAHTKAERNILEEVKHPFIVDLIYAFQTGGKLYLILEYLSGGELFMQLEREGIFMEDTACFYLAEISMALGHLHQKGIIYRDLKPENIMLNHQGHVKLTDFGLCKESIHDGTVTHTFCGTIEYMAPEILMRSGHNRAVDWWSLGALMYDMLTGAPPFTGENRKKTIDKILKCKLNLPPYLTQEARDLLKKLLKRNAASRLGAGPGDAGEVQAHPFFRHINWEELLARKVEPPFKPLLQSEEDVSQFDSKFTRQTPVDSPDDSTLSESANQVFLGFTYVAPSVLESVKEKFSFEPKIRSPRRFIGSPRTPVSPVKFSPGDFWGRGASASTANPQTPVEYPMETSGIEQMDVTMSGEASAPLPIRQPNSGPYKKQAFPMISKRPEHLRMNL
Sequence of RAC-alpha serine/threonine-protein kinase (P31749 whole entry): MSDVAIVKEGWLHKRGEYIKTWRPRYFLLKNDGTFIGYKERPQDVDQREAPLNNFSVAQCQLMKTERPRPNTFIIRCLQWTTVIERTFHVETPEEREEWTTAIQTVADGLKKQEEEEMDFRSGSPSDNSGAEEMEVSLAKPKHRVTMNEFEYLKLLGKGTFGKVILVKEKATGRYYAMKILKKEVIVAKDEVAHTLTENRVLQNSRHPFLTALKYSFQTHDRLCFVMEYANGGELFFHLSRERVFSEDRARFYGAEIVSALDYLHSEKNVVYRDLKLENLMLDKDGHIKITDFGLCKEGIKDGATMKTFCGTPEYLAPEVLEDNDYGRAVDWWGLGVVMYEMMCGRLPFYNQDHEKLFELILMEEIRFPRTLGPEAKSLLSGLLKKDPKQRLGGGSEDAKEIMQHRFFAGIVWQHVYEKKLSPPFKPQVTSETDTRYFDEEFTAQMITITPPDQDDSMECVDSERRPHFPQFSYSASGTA
Sequence of Mitogen-activated protein kinase kinase kinase 2 (Homo sapiens) (Q9Y2U5 whole entry): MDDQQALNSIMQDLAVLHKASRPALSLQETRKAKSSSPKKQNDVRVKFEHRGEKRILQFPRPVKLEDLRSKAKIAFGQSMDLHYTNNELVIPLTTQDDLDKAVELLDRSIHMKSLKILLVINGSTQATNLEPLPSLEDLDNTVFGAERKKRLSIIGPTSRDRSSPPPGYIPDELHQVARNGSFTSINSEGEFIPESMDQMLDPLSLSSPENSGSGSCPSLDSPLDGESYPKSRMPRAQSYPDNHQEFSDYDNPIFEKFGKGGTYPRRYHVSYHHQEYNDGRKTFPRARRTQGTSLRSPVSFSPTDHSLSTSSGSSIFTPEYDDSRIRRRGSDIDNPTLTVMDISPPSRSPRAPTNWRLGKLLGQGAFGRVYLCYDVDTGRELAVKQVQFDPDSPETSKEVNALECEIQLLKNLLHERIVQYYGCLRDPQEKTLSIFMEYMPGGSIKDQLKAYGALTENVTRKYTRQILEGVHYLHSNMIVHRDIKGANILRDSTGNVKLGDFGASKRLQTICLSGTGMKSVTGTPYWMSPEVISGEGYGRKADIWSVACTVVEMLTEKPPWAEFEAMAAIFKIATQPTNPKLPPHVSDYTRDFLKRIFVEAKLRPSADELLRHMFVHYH

Question: Which inhibition [1] does the source give for CCOc1cc(N2CCC(O)CC2)ccc1Nc1ncc2c(n1)N(C)c1ccccc1C(=O)N2C here?
Answer: -8.8%

Question: And the IC50 [2]?
Answer: > 50 µM

Question: And the IC50 [3]?
Answer: > 50 µM

Question: What about the inhibition [4] of the same compound?
Answer: 10.2%

Question: What about the IC50 [5] of the same compound?
Answer: > 50 µM

Question: What about the IC50 [6] of the same compound?
Answer: > 50 µM

Question: And the Cmax [7]?
Answer: 522 nM

Question: What about the IC50 [8] of the same compound?
Answer: > 50 µM

Question: What about the inhibition [9] of the same compound?
Answer: 3.7%

Question: And the IC50 [10]?
Answer: > 50 µM

Question: And the inhibition [11]?
Answer: 5.5%

Question: And the IC50 [12]?
Answer: > 50 µM

Question: What about the inhibition [13] of the same compound?
Answer: 7%

Question: What about the inhibition [14] of the same compound?
Answer: 23.7%

Question: What about the inhibition at 10 µM [15] of the same compound?
Answer: -25.3%

Question: And the inhibition [16]?
Answer: -8.7%

Question: And the inhibition [17]?
Answer: 9.9%

Question: And the inhibition at 10 µM [18]?
Answer: -6.3%

Question: And the IC50 [19]?
Answer: > 50 µM
